From ChEMBL document CHEMBL1123837, “1-Amino-substituted 4-methyl-5H-pyrido[3',4':4,5]pyrrolo[3,2-c]pyridines: a new class of antineoplastic agents” (J Med Chem, 1987)

Tests used:
Mus musculus [1] = experiment: In vivo antitumor activity was evaluated on L1210 leukemia model and number of survivors (animals) was determined at 60 mg/kg dosage concentration; number of survivors given as 1/10; type: functional
How it was run: (§1)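 L1210 leukemia, 10^5 viable cells inoculated ip on day 0 into CDF1 hybrid male or female mice, 10 mice per group. Compounds were given ip in distilled water (0.1 mL/10 g body weight) on days 1-5. Vehicle controls were treated the same way. NCI protocols were followed. T/C = median survival day of treated mice / median survival day of vehicle controls × 100.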

Mus musculus [2] = experiment: In vivo antitumor activity was evaluated on L1210 leukemia model and median survival day was determined at 60 mg/kg dosage concentration.; type: functional; how it was run: as §1
Mus musculus [3] = experiment: In vivo antitumor activity was evaluated on L1210 leukemia model and percent of treated/control of tumor cells was determined at 2.5 mg/kg dosage concentration; type: functional
How it was run: (§2)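 Following NCI protocols, 10^5 viable L1210 leukemia cells were inoculated ip on day 0 into male or female CDF1 hybrid mice, 10 per test group. Compounds in distilled water were dosed ip (0.1 mL/10 g body weight) daily on days 1–5. T/C = median survival day of treated mice / median survival day of negative controls × 100.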

Mus musculus [4] = experiment: In vivo antitumor activity was evaluated on L1210 leukemia model and weight change in tumors was determined at 15 mg/kg dosage concentration.; type: functional
Mus musculus [5] = experiment: In vivo antitumor activity was evaluated on L1210 leukemia model and percent of treated/control of tumor cells was determined at 30 mg/kg dosage concentration; type: functional; how it was run: as §2
Mus musculus [6] = experiment: In vivo antitumor activity was evaluated on L1210 leukemia model and number of survivors (animals) was determined at 5 mg/kg dosage concentration; number of survivors given as 0/10; type: functional; how it was run: as §1
Mus musculus [7] = experiment: In vivo antitumor activity was evaluated on L1210 leukemia model and weight change in tumors was determined at 5 mg/kg dosage concentration; type: functional
Mus musculus [8] = experiment: In vivo antitumor activity was evaluated on L1210 leukemia model and number of survivors (animals) was determined at 15 mg/kg dosage concentration; number of survivors given as 0/10; type: functional; how it was run: as §1
Mus musculus [9] = experiment: In vivo antitumor activity was evaluated on L1210 leukemia model and median survival day was determined at 30 mg/kg dosage concentration; type: functional; how it was run: as §1
Mus musculus [10] = experiment: In vivo antitumor activity was evaluated on L1210 leukemia model and median survival day was determined at 80 mg/kg dosage concentration.; type: functional; how it was run: as §1
Mus musculus [11] = experiment: In vivo antitumor activity was evaluated on L1210 leukemia model and percent of treated/control of tumor cells was determined at 5 mg/kg dosage concentration; type: functional; how it was run: as §2
Mus musculus [12] = experiment: In vivo antitumor activity was evaluated on L1210 leukemia model and weight change in tumors was determined at 30 mg/kg dosage concentration; type: functional
Mus musculus [13] = experiment: In vivo antitumor activity was determined against P388 leukemia cells expressed as treated/control at the dosage of 40 mg/kg; type: functional
How it was run: (§3)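 Following NCI protocols, 10^6 viable P388 leukemia cells were inoculated ip on day 0 into male or female CDF1 hybrid mice, 10 per test group. Compounds in distilled water were given ip (0.1 mL/10 g body weight) at various doses on days 1–5. T/C = median survival day of treated / median survival day of negative controls × 100.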

Mus musculus [14] = experiment: In vivo antitumor activity was evaluated on L1210 leukemia model and median survival day was determined at 2.5 mg/kg dosage concentration; type: functional; how it was run: as §1
Mus musculus [15] = experiment: In vivo antitumor activity was evaluated on L1210 leukemia model and weight change in tumors was determined at 2.5 mg/kg dosage concentration; type: functional
Mus musculus [16] = experiment: In vivo antitumor activity was evaluated on L1210 leukemia model and percent of treated/control of tumor cells was determined at 60 mg/kg dosage concentration.; type: functional; how it was run: as §2
Mus musculus [17] = experiment: In vivo antitumor activity was evaluated on L1210 leukemia model and weight change in tumors was determined at 60 mg/kg dosage concentration.; type: functional
Mus musculus [18] = experiment: In vivo antitumor activity was evaluated on L1210 leukemia model and number of survivors (animals) was determined at 2.5 mg/kg dosage concentration; number of survivors given as 0/10; type: functional; how it was run: as §1
Mus musculus [19] = experiment: In vivo antitumor activity was determined against P388 leukemia cells expressed as treated/control at the dosage of 50 mg/kg; type: functional; how it was run: as §3
Mus musculus [20] = experiment: In vivo antitumor activity was determined against P388 leukemia cells expressed as number of; type: functional
How it was run: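 P388 leukemia, 10^6 viable cells inoculated ip on day 0 into CDF1 hybrid male or female mice, 10 mice per group. Compounds were given ip in distilled water (0.1 mL/10 g body weight) at various doses on days 1-5. Vehicle controls were treated the same way. NCI protocols were followed.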

Mus musculus [21] = experiment: In vivo antitumor activity was determined against P388 leukemia cells expressed as treated/control at the dosage of 20 mg/kg; type: functional; how it was run: as §3
Mus musculus [22] = experiment: In vivo antitumor activity was evaluated on L1210 leukemia model and number of survivors (animals) was determined at 80 mg/kg dosage concentration; number of survivors given as 0/10; type: functional; how it was run: as §1
Mus musculus [23] = experiment: In vivo antitumor activity was evaluated on L1210 leukemia model and weight change in tumors was determined at 80 mg/kg dosage concentration.; type: functional
Mus musculus [24] = experiment: In vivo antitumor activity was evaluated on L1210 leukemia model and median survival day was determined at 15 mg/kg dosage concentration.; type: functional; how it was run: as §1
Mus musculus [25] = experiment: In vivo antitumor activity was evaluated on L1210 leukemia model and number of survivors (animals) was determined at 30 mg/kg dosage concentration; number of survivors given as 0/10; type: functional; how it was run: as §1
Mus musculus [26] = experiment: In vivo antitumor activity was determined against P388 leukemia cells expressed as treated/control at the dosage of 10 mg/kg; type: functional; how it was run: as §3
Mus musculus [27] = experiment: In vivo antitumor activity was evaluated on L1210 leukemia model and percent of treated/control of tumor cells was determined at 15 mg/kg dosage concentration.; type: functional; how it was run: as §2
Calf thymus DNA = experiment: Binding affinity for DNA by ethidium bromide displacement assay; type: nucleic-acid assay; conditions: Bos taurus
How it was run: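 Competitive ethidium bromide displacement with calf thymus DNA at 10 µg/mL in 20 mM Na phosphate buffer, 0.1 M NaCl, 1 mM EDTA, pH 7.4. The apparent DNA affinity constant is given in 10^6 M^-1 ± standard deviation, from 6 values across two independent experiments.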

Mus musculus [28] = experiment: In vivo antitumor activity was evaluated on L1210 leukemia model and percent of treated/control of tumor cells was determined at 80 mg/kg dosage concentration.; type: functional; how it was run: as §2
Mus musculus [29] = experiment: In vivo antitumor activity was evaluated on L1210 leukemia model and median survival day was determined at 5 mg/kg dosage concentration; type: functional; how it was run: as §1

## CCN(CC)CCCNc1ncc(C)c2c1c1cnccc1n2C
Mus musculus [1]
  Survivors: 1
Mus musculus [2]
  Median survival day: 18
Mus musculus [3]
  T/C: 118%
Mus musculus [4]
  Weight changes: 0.8 g
Mus musculus [5]
  T/C: 187.5%
Mus musculus [6]
  Survivors: 0
Mus musculus [7]
  Weight changes: -0.3 g
Mus musculus [8]
  Survivors: 0
Mus musculus [9]
  Median survival day: 17.25
Mus musculus [10]
  Median survival day: 9.1
Mus musculus [11]
  T/C: 138%
Mus musculus [12]
  Weight changes: 0.2 g
Mus musculus [13]
  T/C: 172
Mus musculus [14]
  Median survival day: 10.9
Mus musculus [15]
  Weight changes: 0.7 g
Mus musculus [16]
  T/C: 196%
Mus musculus [17]
  Weight changes: -2.3 g
Mus musculus [18]
  Survivors: 0
Mus musculus [19]
  T/C: 207
Mus musculus [20]
  Survivors: 3
Mus musculus [21]
  T/C: 164
Mus musculus [22]
  Survivors: 0
Mus musculus [23]
  Weight changes: -2.3 g
Mus musculus [24]
  Median survival day: 13.75
Mus musculus [25]
  Survivors: 0
Mus musculus [26]
  T/C: 147
Mus musculus [27]
  T/C: 149%
Calf thymus DNA
  K aff: 40000 M⁻¹
Mus musculus [28]
  T/C: 99%
Mus musculus [29]
  Median survival day: 12.75
